High-throughput results: PubChem BioAssay, several laboratories
CaV13 FRET inh = Disruptors of the CACNA1D IQ motif to Ca2+-dependent inactivation inhibitor domain association, primary screening, Förster resonance energy transfer in intact living …. HEK cells, CFP/YFP FRET ICDI-IQ, plate reader, 10 min; percent FRET-ratio fall versus neutral wells. inhibition, % at 12.3 µM. 340,000 tested, 0.098% active;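 active means mean replicate inhibition of at least 30% and at least 1% of replicates passing that level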;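 further: 0% = median of the neutral control wells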
XiGFP reactiv = activators of inactive X chromosome reactivation, primary screen, imaging, XiGFP fibroblasts, GFP high-content imaging, set 2; XiGFP mouse fibroblasts, % GFP-positive cells imaging, 3 d; cells co-treated with 5-aza-dC sensitizer; scaled so ellipticine positive control = 100%; activation, % at 7.58 µM; 360,000 tested, 0.055% active;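 active means mean normalized replicate activation at least 10% and every replicate at or above 10%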;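 further: 0% = median of on-plate neutral control wells and 100% = ellipticine 6 µM median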
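assay system = SV40-immortalized XiGFP fibroblast cells, line 68-5-11 | buffer or medium = DMEM plus 5-aza-dC sensitizer | doses = single-point pinned compound dosing | times = 3-day compound exposure, then 15 min fixation at room temperature | benchmarks = positive control ellipticine, 6 µM final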
GAA850 FXN act = FXN promoter activators, primary screen, cell-based, luciferase luminescence, HEK293 lucGAA850; HEK293 lucGAA850 FXN promoter luciferase reporter, 24 h; percent of 10 µM SAHA response; activation, % at 6 µM; 360,000 tested, 0.56% active; AID 540364, 2011;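 active means activation above the average of all compounds screened plus 3 SD, cutoff fixed separately per campaign, cut at about 7.5% in these data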;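 further: 0% = DMSO wells and 100% = 10 µM SAHA wells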
INS-1E GSIS act = GLuc luminescence reporter in INS-1E cells, primary screen for activators of glucose-dependent secretion of insulin. INS-1E GLuc reporter insulin secretion, 2-3 h. activation, % at 16.6 µM. 370,000 tested, 0.61% active. AID 743287, 2014;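 active means lowest replicate activation of at least 40%, so every replicate reaches that level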;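 further: 0% = median of neutral control wells and 100% = median of IBMX positive control wells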
GAA30 FXN cntr = GAA30 FXN promoter activators, confirmation, counter-screen for GAA850 frataxin promoter activator project, cell-based, luminescence, HEK293, lucGAA30, triplicate; shares compounds with GAA850 FXN act; HEK293 lucGAA30 FXN promoter luciferase, 24 h; DMSO = 0%, 5 µM ipriflavone = 100%; activation, % at 6 µM; 1,900 tested, 66% active;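 active means mean activation above the mean of solvent-only control wells plus 3 SD, cut at about 22% in these data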;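 further: counterscreen of GAA850 promoter hits where activity marks nonselective or luminescence artifacts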
GAA850 confirm = FXN GAA850 promoter activators in reporter cells, confirmation, cell-based, luminescence, HEK293 lucGAA850, triplicate. HEK293 lucGAA850 FXN promoter luciferase reporter, 24 h; 100% = activation by SAHA. activation, % at 6 µM. shares compounds with GAA850 FXN act. 1,900 tested, 86% active. AID 588351, 2011;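 active means mean activation above a set limit taken from the primary screen, cut at about 8% in these data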;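 further: 0% = DMSO wells and 100% = 10 µM SAHA wells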
Starred values were filed as active, the others as inactive; · = not tested or not shown; ! = repeats disagree. Compounds with a hit are over-represented: about 1% of the library has one in this group of screens.

SMILES | CaV13 FRET inh | XiGFP reactiv | GAA850 FXN act | INS-1E GSIS act | GAA30 FXN cntr | GAA850 confirm
CC(C)NC(=O)N(C)C[C@H]1Oc2ncc(-c3cncnc3)cc2C(=O)N([C@@H](C)CO)C[C@@H]1C | · | -1 | · | 5 | · | ·
CCc1ccc(-c2cn(C3CCCCC3)c(=S)[nH]2)cc1 | -2 | 0 | 8.0* | -33 | 58* | 24*
O=C(CSc1ncn[nH]1)Nc1c(F)cc(F)cc1Br | -6 | · | 14* | 42 | 4 | 0
COc1ccc(-c2nc3ccccc3s2)cc1NC(C)=O | 1 | 0 | 8.4* | -5 | 124* | 40*
Cc1cnc(N=Nc2ccccc2)[nH]1 | -6 | 0 | 7.7* | 1 | 101* | 28*
CC1(C)Cc2c(c(-c3ccco3)nc3sc4c(NCCCO)ncnc4c23)CO1 | -2 | 0 | 7.7* | 35 | 9 | 14*
C[C@@H]1CN([C@@H](C)CO)C(=O)c2cccc(NC(=O)c3ccc(-c4nccs4)cc3)c2O[C@H]1CN(C)C | · | -1 | · | 28 | · | ·
O=c1cc(-c2ccccc2F)nc(-c2ccccc2F)o1 | 3 | 0 | 1 | 12 | · | ·
O=Nc1c(-c2ccccc2)n(O)[n+]([O-])c1-c1ccccc1 | -7 | 0 | 8.9* | · | 75* | 36*
CO[C@@H]1CN(C)C(=O)c2ccc(NC(C)=O)cc2OC[C@H](C)N(C(=O)CN(C)C)C[C@@H]1C | · | 0 | · | -3 | · | ·
O=C(C[C@@H]1CC[C@H]2[C@@H](COC[C@@H](O)CN2Cc2cccc(C(F)(F)F)c2)O1)NCCc1ccncc1 | · | 0 | · | 21 | · | ·
Cc1cccc(S(=O)(=O)N2C[C@@H]3N[C@H](C2)C3c2ccc(-c3ccccc3C)cc2)c1 (some centres not stated) | · | 0 | · | 35 | · | ·
Cc1sc(NC(=O)C2C3CCC(O3)C2C(=O)O)nc1-c1ccc(CC(C)C)cc1 (configuration not stated) | -4 | 0 | 13* | -36 | 62* | 26*
O=C(/C=C/c1ccccc1[N+](=O)[O-])c1ccc(F)cc1 | -3 | 0 | 8.5* | 17 | 57* | 25*
C[C@H]1CN([C@@H](C)CO)C(=O)Cc2cc(NS(=O)(=O)c3cccs3)ccc2O[C@H]1CN(C)S(=O)(=O)c1ccc(Cl)cc1 | · | 0 | · | -8 | · | ·
O=C(N[C@@H]1CC[C@H](CC(=O)N2CCOCC2)O[C@@H]1CO)c1ccccn1 | · | 0 | · | 14 | · | ·
CC(C)(C)n1nnnc1C(c1cccnc1)N(Cc1ccccc1)Cc1ccco1 (configuration not stated) | · | · | 7.9* | · | 11 | 9.0*
CN1c2ccc(-c3ccc(F)cc3)cc2[C@H]2[C@H](CCN2C(=O)c2cccnc2)[C@@H]1CO | · | 0 | · | 5 | · | ·
Cc1ccc(NC(=O)C(NC2CCCc3ccccc32)c2ccccc2)cc1Cl (configuration not stated) | -3 | 0 | 3 | -16 | · | ·
CCc1c(C)sc(NC(=O)c2cccs2)c1C#N | -6 | 0 | 5 | · | · | ·
COc1cccc(NC(=O)c2nc(S(C)(=O)=O)ncc2Cl)c1 | -6 | 0 | 50* | 54* | 69* | 27*
C[C@H](CO)N1C[C@H](C)[C@H](CN(C)CC2CC2)Oc2c(NS(=O)(=O)c3cccs3)cccc2C1=O | · | 0 | · | 7 | · | ·
CC(C)c1ccc2c(c1)C1(NN=C(c3ccccc3)S1)C(=O)N2 (configuration not stated) | · | · | 7.9* | · | -78 | -22
C[C@@H](NC(=O)c1coc(=O)c(Br)c1)c1ccccc1 | -7 | · | 8.8* | · | -10 | 5
COc1ccccc1/C=C/C(=O)c1ccccc1 | -3 | 0 | 7.6* | -16 | 87* | 33*
SMILES | CaV13 FRET inh | XiGFP reactiv | GAA850 FXN act | INS-1E GSIS act | GAA30 FXN cntr | GAA850 confirm
CCOc1ccc(C(=O)Nc2ccc(NC(=O)c3ccco3)c(Cl)c2)cc1Br | -6 | · | 12* | 8 | 9 | 8.4*
COc1ccc(C2C3=C(CCCC3=O)N(CC(=O)O)C3=C2C(=O)CCC3)cc1Br | 0 | 0 | 1 | -1 | · | ·
CCS(=O)(=O)Nc1ccc2c(c1)C(=O)N(C)[C@@H]1CC[C@@H](CC(=O)OC)O[C@H]1CO2 | · | 0 | · | 1 | · | ·
NC(=O)/C=C/C(=O)Nc1ccc(Cl)cc1 | -5 | 0 | -1 | -14 | · | ·
Cc1cc2nc3ccc(N(C)C)cc3nc2cc1N | -25 | 2 | 7.8* | · | 119* | 34*
CN(C)CC(=O)Nc1ccc2c(c1)[C@H]1C[C@@H](CC(=O)NCc3cccc(F)c3)O[C@@H](CO)[C@H]1O2 | · | 0 | · | 10 | · | ·
Brc1ccc2oc(-c3ccn[nH]3)cc2c1 | -2 | 0 | 7.8* | 34 | 116* | 38*
C[C@@H]1CN([C@H](C)CO)C(=O)c2cc(NS(=O)(=O)c3ccc(F)cc3)ccc2O[C@@H](C)CCCCO[C@H]1CN(C)S(=O)(=O)c1cccs1 | · | 0 | · | -10 | · | ·
CCOC(=O)c1cnc(SCc2ccc(C)cc2)nc1N | 0 | · | 7.8* | · | 86* | 27*
C[C@H]1CN(C)C(=O)c2cc(N(C)C)ccc2O[C@H]1CN(C)C | · | 0 | · | -8 | · | ·
CC1(Cc2ccc(F)cc2)C(=O)Nc2ccc(S(=O)(=O)NC3CCCCC3)cc21 (configuration not stated) | -9 | 0 | 9.7* | -20 | 0 | 7
O=C(NCCc1ccccc1)c1cc(-c2ccco2)on1 | -8 | · | 13* | -6 | 153* | 54*
COc1ccc(-c2nnc(Nc3nc4c(OC)cccc4s3)o2)c(OC)c1 | -3 | · | 9.0* | · | 19 | 23*
CCCOc1ccc(-c2c(=O)n(O)c3ccccc3[n+]2[O-])cc1 | -5 | 0 | 11* | -9 | 95* | 31*
Cc1cc(O)c(NC(=O)c2ccc(Br)o2)cc1C | -3 | · | 9.3* | · | 91* | 27*
Nc1nc(-c2ccccc2)cc(-c2ccccc2O)n1 | -10 | · | 9.3* | · | 53* | 48*
CC1(C)SC2c3ccccc3C(=O)N2[C@@H]1C(=O)NC1CCCC1 (some centres not stated) | -4 | 0 | 0 | -5 | · | ·
O=S1(=O)CCN(c2ccccc2CC(c2c[nH]c3ccccc23)c2c[nH]c3ccccc23)CC1 | -6 | 0 | 16* | -4 | 42* | 21*
CCN(C[C@H]1N[C@@](C)(C(=O)OC)[C@H]2C(=O)N(Cc3ccccc3)C(=O)[C@@H]12)C(=O)Nc1ccc(Cl)cc1 | -5 | 0 | 14* | -12 | 37* | 15*
CC(Nc1cc(N2CCOCC2)ccc1[N+](=O)[O-])c1ccccc1 (configuration not stated) | -16 | 0 | 8.8* | 12 | 34* | 15*
Cc1ccc(S(=O)(=O)Nc2ccc3c(c2)CC(=O)N([C@@H](C)CO)C[C@@H](C)[C@H](CN(C)C(=O)Nc2ccc(F)cc2)O3)cc1 | · | 0 | · | 0 | · | ·
